Assay results published in ChEMBL document CHEMBL1817561, “5a-Carba-β-D-glucopyranose derivatives as novel sodium-dependent glucose cotransporter 2 (SGLT2) inhibitors for the treatment of type 2 diabetes” (Bioorg Med Chem, 2011).
pIC50: −log10 of the molar value. Activity calls are given as the source filed them. The calls are words filed in the database; no cut-off is given here.

Key:
[1] = molecular target: T1, Sodium/glucose cotransporter 2 (Homo sapiens, UniProt P31639); assay: Inhibition of human SGLT2 expressed in CHO cells assessed as [14C]AMG uptake after 45 mins; format: cell-based
T1 sequence (P31639 whole entry): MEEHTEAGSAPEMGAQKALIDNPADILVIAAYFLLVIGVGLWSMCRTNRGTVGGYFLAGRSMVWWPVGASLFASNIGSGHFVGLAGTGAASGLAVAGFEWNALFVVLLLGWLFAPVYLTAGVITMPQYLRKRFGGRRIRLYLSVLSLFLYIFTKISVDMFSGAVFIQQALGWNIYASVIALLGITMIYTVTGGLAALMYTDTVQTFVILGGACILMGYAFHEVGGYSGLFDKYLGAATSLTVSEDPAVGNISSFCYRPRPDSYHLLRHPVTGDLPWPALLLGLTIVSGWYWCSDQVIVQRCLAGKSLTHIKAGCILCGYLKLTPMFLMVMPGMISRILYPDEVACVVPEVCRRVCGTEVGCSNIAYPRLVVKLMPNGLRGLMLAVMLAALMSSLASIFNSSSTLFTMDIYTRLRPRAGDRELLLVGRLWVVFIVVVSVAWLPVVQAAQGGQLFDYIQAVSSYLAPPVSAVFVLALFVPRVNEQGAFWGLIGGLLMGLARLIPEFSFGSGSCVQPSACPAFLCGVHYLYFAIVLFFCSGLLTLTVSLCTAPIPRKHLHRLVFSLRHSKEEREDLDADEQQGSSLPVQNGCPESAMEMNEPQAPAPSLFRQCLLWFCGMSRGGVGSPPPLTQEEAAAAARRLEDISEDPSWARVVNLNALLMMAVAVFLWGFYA
How it was run: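 Cells incubated 45 min in reaction buffer with compound plus 1 mM AMG containing [14C]AMG; uptake read as radioactivity in cell lysates. IC50 from four-parameter logistic curve fit; means of multiple independent experiments, with phlorizin and reference standard included in every run.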

Mus musculus = assay: Antidiabetic activity in db/db mouse assessed as reduction of blood glucose level at 100 mg/kg, po after 8 hrs by hexokinase method; format: functional, organism-based; design: dose 100 mg/kg
How it was run: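 Male db/db mice on regular chow; single oral gavage dose of 100 mg/kg as homogeneous suspension in 0.5% carboxymethylcellulose sodium. Blood sampled before dosing and at 1, 2, 4, 6, 8, 10 and 24 h; glucose measured by hexokinase method.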

**Q.** `OC[C@H]1C[C@@H](Oc2ccccc2Cc2ccc(C(F)(F)F)cc2)[C@H](O)[C@@H](O)[C@@H]1O` was tested. Which pIC50 [1] did it give?
**A.** 6.92

**Q.** `COc1ccc(Cc2ccccc2O[C@@H]2O[C@H](CO)[C@@H](O)[C@H](O)[C@H]2O)cc1` [SERGLIFLOZIN A] was tested. Which pIC50 [1] did it give?
**A.** 8.32

**Q.** How did the pIC50 [1] turn out when `OC[C@H]1C[C@@H](Oc2ccccc2Cc2ccc(O)cc2)[C@H](O)[C@@H](O)[C@@H]1O` was run?
**A.** 6.54

**Q.** `OC[C@H]1C[C@@H](Oc2ccccc2Cc2ccc(F)cc2)[C@H](O)[C@@H](O)[C@@H]1O` was tested. Which pIC50 [1] did it give?
**A.** 6.20

**Q.** How did the pIC50 [1] turn out when `CC(C)c1ccc(Cc2ccccc2O[C@@H]2C[C@H](CO)[C@@H](O)[C@H](O)[C@H]2O)cc1` was run?
**A.** 6.82

**Q.** How did the pIC50 [1] turn out when `CCc1ccc(Cc2ccccc2O[C@@H]2C[C@H](CO)[C@@H](O)[C@H](O)[C@H]2O)cc1` was run?
**A.** 7.55

**Q.** How did the pIC50 [1] turn out when `CCOC(=O)OC[C@H]1O[C@@H](Oc2ccccc2Cc2ccc(OC)cc2)[C@H](O)[C@@H](O)[C@@H]1O` [SERGLIFLOZIN ETABONATE] was run?
**A.** 6.59

**Q.** And the Activity (Mus musculus)?
**A.** Active

**Q.** `CSc1ccc(Cc2ccccc2O[C@@H]2C[C@H](CO)[C@@H](O)[C@H](O)[C@H]2O)cc1` was tested. Which pIC50 [1] did it give?
**A.** 7.72

**Q.** How did the pIC50 [1] turn out when `C=Cc1ccc(Cc2ccccc2O[C@@H]2C[C@H](CO)[C@@H](O)[C@H](O)[C@H]2O)cc1` was run?
**A.** 7.54

**Q.** `OC[C@H]1C[C@@H](Oc2ccccc2Cc2ccccc2)[C@H](O)[C@@H](O)[C@@H]1O` was tested. Which pIC50 [1] did it give?
**A.** 6.16

**Q.** How did the pIC50 [1] turn out when `OC[C@H]1C[C@@H](Oc2ccccc2Cc2ccc(Cl)cc2)[C@H](O)[C@@H](O)[C@@H]1O` was run?
**A.** 6.82

**Q.** How did the pIC50 [1] turn out when `COc1ccc(Cc2ccccc2O[C@@H]2C[C@H](CO)[C@@H](O)[C@H](O)[C@H]2O)cc1` was run?
**A.** 7.38

**Q.** And the Activity (Mus musculus)?
**A.** Active

**Q.** With `CCOc1ccc(Cc2ccccc2O[C@@H]2C[C@H](CO)[C@@H](O)[C@H](O)[C@H]2O)cc1` as the compound, how does the pIC50 [1] read?
**A.** 6.96

**Q.** How did the pIC50 [1] turn out when `Cc1ccc(Cc2ccccc2O[C@@H]2C[C@H](CO)[C@@H](O)[C@H](O)[C@H]2O)cc1` was run?
**A.** 7.23

**Q.** `OC[C@H]1C[C@@H](Oc2ccccc2Cc2ccc(C3CC3)cc2)[C@H](O)[C@@H](O)[C@@H]1O` was tested. Which pIC50 [1] did it give?
**A.** 7.96

**Q.** How did the pIC50 [1] turn out when `CCCc1ccc(Cc2ccccc2O[C@@H]2C[C@H](CO)[C@@H](O)[C@H](O)[C@H]2O)cc1` was run?
**A.** 6.92
